Source: PubChem BioAssay (several laboratories)
This is a sample that favours compounds with a hit; in the whole collection about 4% have one here.
CHO parental Ca = counter-screen for OX1R antagonists: effect in parental CHO cells; parental CHO-K1, ATP-induced calcium, Fluo-8 fluorescence; inhibition, % at 5.6 µM; 330,000 compounds, 0.63% hits; AID 463079;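 active = inhibition above that plate's mean sample inhibition plus 3 SD, cut at about 26% in these data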
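Material: Parental CHO cells | Reagent: ATP | Compound dosing: Single nominal dose of 5.6 µM per compound | Detection: Intracellular calcium via Fluo-8 no-wash fluorescent dye | Read-out: % inhibition of ATP-induced calcium mobilization | Benchmarks: Low control ATP plus DMSO, high control DMSO only | Replicates: Singlicate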
OX1R antag-1 = human HCRTR1 antagonism | O43613 | CHO/OX1R cells, Fluo-8 calcium fluorescence, orexin A | inhibition, % at 5 µM | 330,000 compounds, 0.43% hits | AID 434989;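 active = inhibition above its plate's threshold, mean inhibition of all tested compounds on the plate plus 3 SD, cut at about 37% in these data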
Target sequence (O43613 whole entry, looked up): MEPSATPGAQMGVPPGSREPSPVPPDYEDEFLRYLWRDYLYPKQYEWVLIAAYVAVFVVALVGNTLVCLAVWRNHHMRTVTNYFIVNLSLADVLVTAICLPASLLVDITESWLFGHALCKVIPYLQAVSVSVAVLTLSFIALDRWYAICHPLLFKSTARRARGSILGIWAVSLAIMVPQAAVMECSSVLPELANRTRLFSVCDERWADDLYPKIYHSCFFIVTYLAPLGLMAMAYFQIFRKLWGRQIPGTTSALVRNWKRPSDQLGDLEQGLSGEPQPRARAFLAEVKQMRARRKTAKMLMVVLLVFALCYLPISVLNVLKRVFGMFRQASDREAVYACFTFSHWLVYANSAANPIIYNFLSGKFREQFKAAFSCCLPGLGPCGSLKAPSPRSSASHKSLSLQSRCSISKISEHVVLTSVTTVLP
OX1R antag-2 = blocks the human orexin 1 receptor; OX1R-expressing cells, FRET antagonist read-out; inhibition, % at 6.6 µM; 330,000 compounds, 1.8% hits; AID 485270; in the data active = inhibition mostly above about 38%, no sharp cut-off; inactive = mostly below about 40%
TAAR1 antag = antagonists of human TAAR1; Q96RJ0; CHO RD-HGA16 TAAR1, Fluo-8 calcium fluorescence, antagonist; inhibition, % at 3 µM; 360,000 compounds, 1.5% hits;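 active = inhibition above a per-plate cutoff, the mean inhibition of test compounds on that plate plus 3 SD, cut at about 49% in these data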
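Test system: hTAAR1-expressing CHO RD-HGA16 cells, Gα16-coupled; Probe or stimulus: EC80 β-phenethylamine stimulus; Compound dosing: single nominal final test compound concentration of 3 µM; Timing: 140 s kinetic read after compound, 140 s after agonist; Signal: Fluo-8 calcium-sensitive fluorescence; Measure: % inhibition of agonist calcium response; Controls: DMSO and EC80 PEA controls.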
TAAR1 ag = human TAAR1 agonism; Q96RJ0; CHO RD-HGA16 TAAR1, Fluo-8 calcium fluorescence; vehicle wells 0%, saturating PEA agonist 100%; activation, % at 3 µM; 360,000 compounds, 0.99% hits; AID 624467;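 active = activation above the mean activation of all test compounds in the run plus 3 SD, cut at about 38% in these data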
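Benchmarks: low control DMSO, high control PEA (EC100); System: CHO RD-HGA16 cells carrying human TAAR1 plus Gα16; Detection: Fluo-8 fluorescence, 5 s baseline then 140 s kinetic read; Schedule: 17-24 h plating, Fluo-8 75 min 37 °C, 30 min RT; Read-out basis: % activation from peak over basal fluorescence ratio, DMSO-to-PEA scaled.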
NTR1 ag = NTR1 (human) agonism. NTR1-U2OS beta-arrestin-GFP spot imaging, agonist mode. 330,000 compounds, 0.17% hits. P30989. activation, % at 20 µM. AID 493036;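 active = activation at or above 40% of the spot to cytoplasm intensity ratio, with at least 20 cells analyzed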
NTR1 ag confirm = confirmation of agonists of human NTR1. shares compounds with NTR1 ag. NTR1-U2OS beta-arrestin-GFP translocation imaging. activation, % at 20 µM. 480 compounds, 38% hits;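 active = mean activation at 20 µM of at least 40%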
Each line names hits and unclear results; the compound was inactive in the other large screens (follow-up assays come after a bar, where shown).

COc1cc(N/N=C(\C)c2ccc(O)c(C)c2)nc(-c2ccccc2)n1	NTR1 ag 53.2 | NTR1 ag confirm inactive
C[C@@H]1CN([C@@H](C)CO)C(=O)CCCn2cc(nn2)CO[C@H]1CN(C)C(=O)Nc1ccccc1F	none (no result: CHO parental Ca, OX1R antag-1, OX1R antag-2, NTR1 ag)
CCOC(=O)c1sc(Nc2nc3c(OC)cccc3s2)nc1C	NTR1 ag 55 | NTR1 ag confirm inactive
C[C@]12CCC(O)CC1CCC1C2CC[C@]2(C)C(c3cc(C(F)(F)F)n[nH]3)CCC12 (stereo partly specified)	NTR1 ag 74 | NTR1 ag confirm inactive
C[C@@H]1CN(c2ccc(N3CCNC[C@H]3C)cc2C#N)C[C@H](C)O1	none (no result: CHO parental Ca, OX1R antag-1, OX1R antag-2, NTR1 ag)
COc1ccccc1N1CC=C(c2cccc([N+](=O)[O-])c2)NC1=O	none
Oc1ccc(-c2nc3c4c(ncn3n2)-c2ccccc2CC42CCCC2)cc1	NTR1 ag 46 | NTR1 ag confirm inactive
COc1ccccc1C(=O)NCCN1CCN(c2ccccc2)CC1	none
C[C@H](O)[C@@H]1C(=O)N2CCc3c([nH]c4ccccc34)[C@@H]2C[C@@H]1N(C)C(=O)Nc1ccccc1	none (no result: CHO parental Ca, OX1R antag-1, OX1R antag-2, NTR1 ag)
Cc1cc(F)ccc1S(=O)(=O)Nc1ccccc1C(=O)Nc1ccccc1-c1nc2ccccc2[nH]1	CHO parental Ca 30, NTR1 ag 53 (no result: TAAR1 antag, TAAR1 ag) | NTR1 ag confirm 72
O=CC1=C(c2ccccc2)Oc2ccccc2O1	NTR1 ag 44 | NTR1 ag confirm 62
O=C(COc1ccc2c(c1)OCO2)Nc1ccccc1F	none
COc1ccc(/C=C2/SC(=S)N(Cc3ccccc3)C2=O)cc1O	NTR1 ag 44 (no result: CHO parental Ca, OX1R antag-1, OX1R antag-2) | NTR1 ag confirm inactive
O=C(CCS(=O)(=O)c1ccccc1)Nc1cccc(-c2nc3ccccc3s2)c1	OX1R antag-2 55, TAAR1 antag 60, NTR1 ag 49 | NTR1 ag confirm inactive
Cc1cc(N2CCN(C)CC2)ccc1NC(=O)c1cccc(S(=O)(=O)N2CCc3ccccc3C2)c1	NTR1 ag 42 | NTR1 ag confirm inactive
Cc1nc(-c2ccc(F)cc2)c(CC(=O)N2CCN(S(=O)(=O)c3cccc(F)c3)CC2)s1	none
Cc1ccc(NC(=O)c2ccc(Nc3c([N+](=O)[O-])cc([N+](=O)[O-])cc3[N+](=O)[O-])cc2)cc1	NTR1 ag 46 | NTR1 ag confirm inactive
CCc1ccc(-c2cn(-c3nc(C)cc(C)n3)c(=N)o2)cc1	NTR1 ag 46 | NTR1 ag confirm inactive
O=C1NC[C@@H](Cc2cccc3ccccc23)N(CCCCC2CCCCC2)C1=O	NTR1 ag 41 | NTR1 ag confirm inactive
O=C(NC(=S)Nc1cccc(Cl)c1N1CCOCC1)c1cccs1	NTR1 ag 43.4 | NTR1 ag confirm inactive
Cc1ccccc1C(=O)Nc1ccc(C(=O)N/N=C/c2ccc(F)cc2)cc1	none
CC(C)(C)OC(=O)COc1cc(OCC(=O)OC(C)(C)C)c2c(=O)cc(-c3ccccc3)oc2c1	NTR1 ag 53 | NTR1 ag confirm inactive
CC(C)S(=O)(=O)c1csc(NC(=O)Nc2cc(Cl)ccc2Cl)c1Cl	NTR1 ag 42 | NTR1 ag confirm inactive
COc1ccc(OC)c(NC(=O)COC(=O)c2c3c(nc4ccccc24)CCCC3)c1	OX1R antag-2 57, NTR1 ag 41 | NTR1 ag confirm inactive
CC(C)C[C@H](NC(=O)c1nc[nH]c1C(=O)NCC(=O)OC(C)(C)C)C(=O)OCc1ccccc1	none
COc1cc2ccccc2cc1C(=O)N(CCN(C)C)c1nc2c(OC)ccc(OC)c2s1	NTR1 ag 42 | NTR1 ag confirm inactive
Cc1cc(NC(=O)COC(=O)CCNS(=O)(=O)c2cccc(C(F)(F)F)c2)no1	none
O=C(NCCCCc1ccccc1)c1cccc(NC(=O)c2ccccc2)c1	none (no result: CHO parental Ca, OX1R antag-1, OX1R antag-2, NTR1 ag)
O=C(Nc1ccc2oc(-c3ccccc3F)nc2c1)c1ccc2c(c1)OCCO2	NTR1 ag 46 | NTR1 ag confirm 53
CC1=C(C(=O)OC2CCCCCCC2)C(c2cc3c(cc2Br)OCO3)CC(=O)N1 (stereo unspecified)	NTR1 ag 44 | NTR1 ag confirm 42
COc1cc2c3nnc(-c4ccc(F)cc4)c-3cn(Cc3ccc(C)cc3)c2cc1OC	NTR1 ag 112 | NTR1 ag confirm 96
C=CCn1c(=S)[nH]c2cc(C(=O)N3CCN(c4ccccc4OC)CC3)ccc2c1=O	none
C[C@@]12CCC3[C@@](CCC4[C@@]3(C)CCC[C@@]4(C)C(=O)N3CCCCC3)(CC1=O)C2 (stereo partly specified)	none
COc1ccc(CC(=O)Nc2cccc(-c3nnc(-c4cccc(C)c4)o3)c2)cc1OC	CHO parental Ca 94, OX1R antag-1 89, OX1R antag-2 110, TAAR1 antag 78, NTR1 ag 41 | NTR1 ag confirm 58
COC(=O)C1=C(C)N(Cc2ccccc2)C(=NCc2ccccc2)N[C@H]1c1cccc(C(F)(F)F)c1	NTR1 ag 44 (no result: TAAR1 antag, TAAR1 ag) | NTR1 ag confirm 75
C[C@H]1C=CC(=O)O[C@H]1c1ccccc1	NTR1 ag 41 | NTR1 ag confirm inactive
CC(Sc1nnc(-c2cccnc2)o1)C(=O)NC1CCCC1 (stereo unspecified)	none
O=C(N/N=C/c1cn(-c2ccccc2)nc1-c1cc2ccccc2o1)c1cccnc1	NTR1 ag 40 | NTR1 ag confirm 62
CC(C)NC(=O)Nc1cccc2c1O[C@H](CN(C)C(=O)Nc1ccccc1)[C@@H](C)CN([C@H](C)CO)C2=O	none
CCn1c(-c2ccccc2Cl)nn(CC(=O)NCCc2ccccc2)c1=S	none
CCN(CC(=O)Nc1c(F)cccc1F)C(=O)CSc1ccc(F)cc1	none
CCN1/C(=C\c2ccc3cc(C)ccc3[n+]2CC)Sc2cc(C)c(C)cc21	none (no result: CHO parental Ca, OX1R antag-1, OX1R antag-2, NTR1 ag)
CCOc1ccc(C(=O)N/N=C/c2cc([N+](=O)[O-])cs2)cc1	none
O=C(NC(=S)Nc1nc2c(s1)CSc1ccccc1-2)c1ccccc1	NTR1 ag 62 | NTR1 ag confirm inactive
O=C(N/C=N/OCc1ccc(Cl)cc1Cl)NOCc1ncc(C(F)(F)F)cc1Cl	NTR1 ag 41 | NTR1 ag confirm inactive
CCOc1cccc(-c2nn(-c3ccccc3)cc2/C=C(/C#N)C(=O)NCCCn2ccnc2)c1	NTR1 ag 44 | NTR1 ag confirm inactive
O=C(COC(=O)c1ccc(F)c(S(=O)(=O)N2CCOCC2)c1)Nc1ccc2c(c1)OCO2	none (no result: CHO parental Ca, OX1R antag-1, OX1R antag-2)
Cc1ccc([C@@H]2CC=C(C(=O)O)[C@H](c3ccc(C(C)(C)C)cc3)N2S(=O)(=O)c2ccc(C)cc2)cc1	none
CCOc1cc(/C=C\[N+](=O)[O-])ccc1OCC(=O)Nc1ccccc1C	NTR1 ag 45 (no result: TAAR1 antag, TAAR1 ag) | NTR1 ag confirm 51
O=[N+]([O-])c1ccc(S(=O)(=O)NN=CCCc2ccccc2)cc1	none (no result: CHO parental Ca, OX1R antag-1, OX1R antag-2, NTR1 ag)
COc1cc2c3nnc(-c4ccc(F)cc4)c-3cn(Cc3cccc(F)c3)c2cc1OC	NTR1 ag 65 (no result: TAAR1 antag, TAAR1 ag) | NTR1 ag confirm 71
